# The source made the active and inactive calls. No cut-off for these calls is given here.
# Assays:
# [1] = (§1) Antagonist activity at voltage dependent L-type calcium channel in New Zealand white rabbit sigmoid colon circular smooth muscle strip assessed as relaxation response relative to papaverine; assay type: functional; settings: Oryctolagus cuniculus
# [2] = (§2) Antagonist activity at voltage dependent L-type calcium channel in New Zealand white rabbit sigmoid colon circular smooth muscle strip assessed as relaxation response; assay type: functional, Oryctolagus cuniculus
# How it was run: (§3)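 Strips held at 1 g basal tension and equilibrated 60 min in Ca2+-free KHS, with the solution changed every 15 min. Strips were then placed in Ca2+-free, 80 mM K+ solution and contracted by cumulative Ca2+ (2.5, 5, 10 mM). At the contraction plateau, compounds were added cumulatively (10^-8–10^-4 M). Emax and pD2 (−log EC50) were derived from concentration–relaxation curves, n = 6.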
# [3] = species: Oryctolagus cuniculus; experiment: as §2; assay type: functional; how it was run: as §3
# [4] = species: Oryctolagus cuniculus; experiment: as §1; assay type: functional
# [5] = (§4) Antagonist activity at voltage dependent L-type calcium channel in New Zealand white rabbit sigmoid colon circular smooth muscle strip assessed as induction of relaxation response in presence of Ca2+-activated potassium channel blocker tetraethylammonium; assay type: functional, Oryctolagus cuniculus; design: scale not given: the % may be the effect or the level left
# [6] = species: Oryctolagus cuniculus; experiment: as §4; assay type: functional
Structure (SMILES),Emax [1],pD2 [2],Activity [3],Emax [4],pD2 [3],Activity [5],Activity [6]
COCCOC(=O)C1=C(C)NC2=C(C(=O)C(C)(C)CC2)C1c1cc(C(F)(F)F)cc(Cl)c1F (stereo not drawn),43.7%,4.89,Dose-dependent effect,,,,
COC(=O)C1=C(C)NC2=C(C(=O)CC(C)(C)C2)C1c1cc(C(F)(F)F)cc(Cl)c1F (stereo not drawn),32.2%,4.84,Dose-dependent effect,,,,
COC(=O)C1=C(C)NC(C)=C(C(=O)OC)C1c1ccccc1[N+](=O)[O-] [NIFEDIPINE],94%,6.92,Dose-dependent effect,,,,
C=CCOC(=O)C1=C(C)NC2=C(C(=O)C(C)(C)CC2)C1c1cc(C(F)(F)F)cc(Cl)c1F (stereo not drawn),,,Dose-dependent effect,inactive,inactive,,
CC1=C(C(=O)OCC(C)C)C(c2cc(C(F)(F)F)cc(Cl)c2F)C2=C(CCC(C)(C)C2=O)N1 (stereo not drawn),,,Dose-dependent effect,inactive,inactive,,
CC1=C(C(=O)OC(C)(C)C)C(c2cc(C(F)(F)F)cc(Cl)c2F)C2=C(CCC(C)(C)C2=O)N1 (stereo not drawn),,,Dose-dependent effect,inactive,inactive,,
CC1=C(C(=O)OC(C)(C)C)C(c2cc(C(F)(F)F)cc(Cl)c2F)C2=C(CC(C)(C)CC2=O)N1 (stereo not drawn),,,Dose-dependent effect,inactive,inactive,,
CC1=C(C(=O)OCc2ccccc2)C(c2cc(C(F)(F)F)cc(Cl)c2F)C2=C(CCC(C)(C)C2=O)N1 (stereo not drawn),,,Dose-dependent effect,inactive,inactive,,
CCOC(=O)C1=C(C)NC2=C(C(=O)C(C)(C)CC2)C1c1cc(C(F)(F)F)cc(Cl)c1F (stereo not drawn),23%,5.06,Dose-dependent effect,,,,
COC(=O)C1=C(C)NC2=C(C(=O)C(C)(C)CC2)C1c1cc(C(F)(F)F)cc(Cl)c1F (stereo not drawn),17.2%,4.94,Dose-dependent effect,,,17.19%,
CCOC(=O)C1=C(C)NC2=C(C(=O)CC(C)(C)C2)C1c1cc(C(F)(F)F)cc(Cl)c1F (stereo not drawn),22.8%,4.74,Dose-dependent effect,,,,
CC1=C(C(=O)OCc2ccccc2)C(c2cc(C(F)(F)F)cc(Cl)c2F)C2=C(CC(C)(C)CC2=O)N1 (stereo not drawn),,,Dose-dependent effect,inactive,inactive,,
CC1=C(C(=O)OCC(C)C)C(c2cc(C(F)(F)F)cc(Cl)c2F)C2=C(CC(C)(C)CC2=O)N1 (stereo not drawn),,,Dose-dependent effect,inactive,inactive,,
C=CCOC(=O)C1=C(C)NC2=C(C(=O)CC(C)(C)C2)C1c1cc(C(F)(F)F)cc(Cl)c1F (stereo not drawn),,,Dose-dependent effect,inactive,inactive,,
CC1(C)CCC2=C(C1=O)C(c1cc(C(F)(F)F)cc(Cl)c1F)C1=C(COC1=O)N2 (stereo not drawn),,,Dose-dependent effect,inactive,inactive,,inactive
CC1(C)CC(=O)C2=C(C1)NC1=C(C(=O)OC1)C2c1cc(C(F)(F)F)cc(Cl)c1F (stereo not drawn),,,Dose-dependent effect,inactive,inactive,,
COCCOC(=O)C1=C(C)NC2=C(C(=O)CC(C)(C)C2)C1c1cc(C(F)(F)F)cc(Cl)c1F (stereo not drawn),45%,5.11,Dose-dependent effect,,,,

# Source: ChEMBL document CHEMBL1158354, “Condensed 1,4-dihydropyridines with various esters and their calcium channel antagonist activities” (2009)
